Measured values reported in PubChem BioAssay AID493050 (Broad Institute, 2011).
Several values for one entry are separate records, joined by “and”; a condition that tells them apart may be missing. Identical values can stand only once. Activity calls are given as the source filed them.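 How the source made its calls: active means viability falling with dose, half-maximal potency at or under ten times the top valid dose; inconclusive means flat partial loss of viability, or an unreliable curve fit; inactive means the rest, including a rising signal.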

tested on: not listed separately; assay: viability loss in HRASV12 DRD fibroblasts, dose response, cell-based, DRD BJ fibroblasts, dry powder, set 2 (AID 493050); settings: DRD (HRASV12 BJ) fibroblasts viability, Alamar Blue, 48 h; at 48 µM (top of the series)
How it was run: (§1)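 Assay system: DRD BJ fibroblasts expressing SV40 ST, dn-p53, cyclin D1, CDK4mut, HRASV12; signal: Alamar Blue fluorescence, excitation 544 nm, emission 590 nm; incubation: 48 h compound treatment, ~16 h dye incubation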

| SMILES | activity change, negative = viability loss |
| --- | --- |
| CC(C)c1onc(C(=O)N2CCN(C(c3ccccc3)c3ccccc3)CC2)c1[N+](=O)[O-] | 4.37% (inactive) |
| Cc1onc(C(=O)N2CCN(C(c3ccncc3)c3ccncc3)CC2)c1[N+](=O)[O-] | 1.3% (inactive) |
| O=C(c1noc2ccccc12)N1CCN(C(c2ccccc2)c2ccccc2)CC1 | 4.79% (inactive) |
| Cc1onc(C(=O)N2CCN(C(c3ccccc3)c3ccccc3)CC2)c1Br | 8.89% (inactive) |
| Cc1onc(C(=O)N2CCN(C(c3ccccn3)c3ccccn3)CC2)c1[N+](=O)[O-] | 3.35% (inactive) |
| Cc1onc(C(=O)N2CCN(C(c3ccccc3)c3ccccc3)CC2)c1NS(C)(=O)=O | 2.79% (inactive) |
| O=[N+]([O-])c1ccc(CN2CCN(C(c3ccccc3)c3ccccc3)CC2)o1 | -0.32% (inactive) |
| CC(=O)Nc1c(C(=O)N2CCN(C(c3ccccc3)c3ccccc3)CC2)noc1C | 5.57% (inactive) |
| Cc1ccc(C(=O)N2CCN(C(c3ccccc3)c3ccccc3)CC2)c([N+](=O)[O-])c1 | 15.7% (inactive) |
| Cc1oc(C)c(C(=O)N2CCN(C(c3ccccc3)c3ccccc3)CC2)c1C | 11.7% (inactive) |
| Cc1onc(C(=O)N2CCN(C(c3ccccc3)c3ccccc3)CC2)c1C | 10.5% (inactive) |
| Cc1onc(C(=O)N2CCN(C(c3ccccc3)c3ccccc3)CC2)c1N | 1.23% (inactive) |

same assay, conditions: DRD (HRASV12 BJ) fibroblasts viability, Alamar Blue, 48 h; at 68 µM (top of the series)

| SMILES | activity change, negative = viability loss |
| --- | --- |
| CCOC(=O)N1CCN(C(=O)c2noc(C)c2[N+](=O)[O-])CC1 | 6.53% (inactive) |
| Cc1onc(C(=O)NCc2ccc(F)cc2)c1[N+](=O)[O-] | 0.881% (inactive) |
| COc1ccccc1N1CCN(C(=O)c2noc(C)c2[N+](=O)[O-])CC1 | 0.386% (inactive) |
| Cc1onc(C(=O)N2CCOCC2)c1[N+](=O)[O-] | 4.86% (inactive) |
| Cc1cc(C(=O)N2CCN(Cc3ccccc3)CC2)no1 | -2.15% (inactive) |

tested on: DRD (HRASV12 BJ) fibroblasts viability, Alamar Blue, 48 h; assay: as above; settings: not given
How it was run: as §1

| SMILES | AC50 |
| --- | --- |
| O=C(c1ccc([N+](=O)[O-])o1)N1CCN(C(c2ccc(F)cc2)c2ccc(F)cc2)CC1 | 13.1 µM |
| Cc1onc(C(=O)N2CCN(C(c3ccccc3)c3ccccc3)CC2)c1[N+](=O)[O-] | 4.75 µM and 1.71 µM |
| Cc1onc(C(=O)N2CCN(C(c3ccc(F)cc3)c3ccc(F)cc3)CC2)c1[N+](=O)[O-] | 0.226 µM |
| O=C(c1ccc([N+](=O)[O-])o1)N1CCN(C(c2ccccc2)c2ccccc2)CC1 | 19.4 µM |
| Cc1onc(C(=O)N2CCN(C(c3ccccc3)c3ccc(Cl)cc3)CC2)c1[N+](=O)[O-] (centres undefined) | 0.21 µM |
| Cc1onc(C(=O)N2CCCN(C(c3ccccc3)c3ccccc3)CC2)c1[N+](=O)[O-] | 1.1 µM |
| Cc1onc(C(=O)NCCNC(c2ccccc2)c2ccccc2)c1[N+](=O)[O-] | 16 µM |
| O=C(c1ccc([N+](=O)[O-])o1)N1CCCN(C(c2ccccc2)c2ccccc2)CC1 | 46.5 µM |
| O=C(NCCNC(c1ccccc1)c1ccccc1)c1ccc([N+](=O)[O-])o1 | 8.27 µM |
| Cc1onc(C(=O)N2CCN(C(c3ccc(Cl)cc3)c3ccc(Cl)cc3)CC2)c1[N+](=O)[O-] | 0.107 µM |
| COc1ccc(C(c2ccc(OC)cc2)N2CCN(C(=O)c3noc(C)c3[N+](=O)[O-])CC2)cc1 | 1.85 µM |
| COc1ccc(C(c2ccc(OC)cc2)N2CCN(C(=O)c3ccc([N+](=O)[O-])o3)CC2)cc1 | 8.37 µM |
